Active and inactive are the calls of the source. No cut-off for these calls is given here.
Assays:
[1] = Half life in Sprague-Dawley rat liver at 10 mg/kg, po; assay type: ADME, organism-based; design: dose 10 mg/kg, route oral
In short: (§1)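 Dose-proportionality PK in Sprague–Dawley rats (n = 3) given single oral doses of 3, 10, 30 or 100 mg/kg. Liver and plasma were sampled at 0.5, 1, 2, 4 and 8 h and assayed for drug concentration to derive Cmax, AUC(0–∞) and T1/2.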

[2] = Half life in Sprague-Dawley rat liver at 30 mg/kg, po; assay type: ADME, organism-based; design: dose 30 mg/kg, route oral; in short: as §1
Mus musculus [3] = assay: Increase in peptide YY level in 3-day high fat diet fed C57BL/6 mouse at 10 mg/kg, po daily for 3 days; assay type: functional, organism-based; design: dose 10 mg/kg
Mus musculus [4] = assay: Increase in peptide YY level in 3-day high fat diet fed C57BL/6 mouse at 3 mg/kg, po daily for 3 days; assay type: functional, organism-based; design: dose 3 mg/kg
In short: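 C57BL/6 male mice (n = 9) on high-fat diet were dosed po once daily for 3 days with vehicle (5% PEG400, 0.25% Tween 80, 94.25% H2O) or test article, then given a final morning dose. Blood was taken at 30 min, 2 h and 6 h, and PYY was measured by EIA kit. Statistics by Student's t test.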

Mus musculus [5] = assay: Decrease in plasma triglyceride level in […] C57BL/6 mouse at 3 mg/kg, po daily for 3 days measured after 6 hrs; assay type: functional; design: scale not given: the % may be the effect or the level left
In short: (§2)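 Lean C57BL/6 mice were given high-fat diet for 1 week, then dosed orally once daily in the evening for 3 days. Food intake and body weight were recorded daily. At the end a morning dose was given, and blood was drawn at 30 min, 2 h and 6 h for plasma triglycerides.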

Mus musculus [6] = assay: Decrease in plasma triglyceride level in […] C57BL/6 mouse at 10 mg/kg, po daily for 3 days measured after 6 hrs; assay type: functional; design: scale not given: the % may be the effect or the level left
Mus musculus [7] = assay: Decrease in total food intake in 3-day high fat diet fed C57BL/6 mouse at 3 mg/kg, po daily for 3 days; assay type: functional; design: scale not given: the % may be the effect or the level left; in short: as §2
Mus musculus [8] = assay: Decrease in body weight in […] at 10 mg/kg, po daily for 3 days; assay type: functional, C57BL/6; design: scale not given: the % may be the effect or the level left
Mus musculus [9] = assay: Decrease in total food intake in 28-day diet-induced obesity C57BL/6 mouse model at 3 mg/kg, po daily for 4 weeks measured on day 21; assay type: functional; design: scale not given: the % may be the effect or the level left
In short: (§3)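 C57BL/6 male mice were fed high-fat diet for 4 weeks beforehand to about 40 g and kept on it throughout. Groups of n = 10 were dosed po once daily for 4 weeks at 1 or 3 mg/kg, or vehicle (5% PEG400, 0.25% Tween 80, 94.25% H2O). Food was weighed and replaced with pre-weighed food 3 times weekly. Fed plasma glucose was taken at 2 weeks and insulin at 4 weeks.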

Mus musculus [10] = assay: Decrease in total food intake in 28-day diet-induced obesity C57BL/6 mouse model at 1 mg/kg, po daily for 4 weeks measured on day 21; assay type: functional; design: scale not given: the % may be the effect or the level left; in short: as §3
Mus musculus [11] = assay: Increase in body weight in 28-day diet-induced obesity C57BL/6 mouse model at 1 mg/kg, po daily for 4 weeks; assay type: functional; in short: as §3
Mus musculus [12] = assay: Decrease in insulin level in 28-day diet-induced obesity C57BL/6 mouse model at 3 mg/kg, po daily for 4 weeks; assay type: functional, organism-based; design: dose 3 mg/kg; in short: as §3
Mus musculus [13] = assay: Decrease in plasma triglyceride level in 28-day diet-induced obesity C57BL/6 mouse model at 1 to 3 mg/kg, po daily for 4 weeks; assay type: functional, organism-based; in short: as §3
Mus musculus [14] = assay: Decrease in total cholesterol level in 28-day diet-induced obesity C57BL/6 mouse model at 1 to 3 mg/kg, po daily for 4 weeks; assay type: functional, organism-based
Mus musculus [15] = assay: Toxicity in 28-day diet-induced obesity C57BL/6 mouse model assessed as liver aspartate aminotransferase level at 1 to 3 mg/kg, po daily for 4 weeks; assay type: organism-based; design: dose 1-3 mg/kg, route oral; details: in vivo, 672 h
In short: (§4)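 C57BL/6 male mice kept on high fat diet 4 weeks before study (body weight about 40 g) and throughout; n = 10, dosed orally once daily for 4 weeks at 1 or 3 mg/kg, vehicle 5% PEG400, 0.25% Tween 80, 94.25% H2O; liver weight and ALT, AST, alkaline phosphatase assessed after 4 weeks.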

Mus musculus [16] = assay: Toxicity in 28-day diet-induced obesity C57BL/6 mouse model assessed as liver alkaline phosphatase level at 1 to 3 mg/kg, po daily for 4 weeks; assay type: organism-based; design: dose 1-3 mg/kg, route oral; details: in vivo, 672 h; in short: as §4
Mus musculus [17] = assay: Toxicity in 28-day diet-induced obesity C57BL/6 mouse model assessed as increase in liver weight at 1 to 3 mg/kg, po daily for 4 weeks; assay type: organism-based; design: dose 1-3 mg/kg, route oral; details: in vivo, 672 h; in short: as §4
[18] = Half life in Sprague-Dawley rat at 1 mg/kg, iv; assay type: ADME, organism-based; design: dose 1 mg/kg, route intravenous; details: in vivo
[19] = Volume of distribution in Sprague-Dawley rat at 1 mg/kg, iv; assay type: ADME, organism-based; design: dose 1 mg/kg, route intravenous; details: in vivo
In short: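 Rats given IV bolus at 1 mg/kg; clearance, half-life and volume of distribution derived from plasma drug concentrations.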

[20] = Cmax in Sprague-Dawley rat at 1 mg/kg, iv; assay type: ADME, organism-based; design: dose 1 mg/kg, route intravenous; details: in vivo
[21] = AUC (0 to infinity) in Sprague-Dawley rat at 1 mg/kg, iv; assay type: ADME, organism-based; design: time infinity, dose 1 mg/kg, route intravenous; details: plasma
[22] = Tmax in Sprague-Dawley rat at 3 mg/kg, po; assay type: ADME, organism-based; design: dose 3 mg/kg, route oral; details: in vivo
In short: (§5)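 Rats dosed orally at 3 mg/kg; Cmax, Tmax, oral half-life and AUC determined from plasma, and oral bioavailability (%F) calculated against the 1 mg/kg IV bolus.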

[23] = Half life in Sprague-Dawley rat at 3 mg/kg, po; assay type: ADME, organism-based; design: dose 3 mg/kg, route oral; details: in vivo
[24] = AUC (0 to infinity) in Sprague-Dawley rat at 3 mg/kg, po; assay type: ADME, organism-based; design: dose 3 mg/kg, route oral, time infinity; details: plasma
[25] = Oral bioavailability in Sprague-Dawley rat at 3 mg/kg; assay type: ADME, organism-based; details: in vivo; in short: as §5
[26] = AUC (0 to infinity) in Sprague-Dawley rat plasma at 3 mg/kg, po; assay type: ADME, organism-based; design: time infinity, dose 3 mg/kg, route oral; in short: as §1
[27] = AUC (0 to infinity) in Sprague-Dawley rat plasma at 10 mg/kg, po; assay type: ADME, organism-based; design: time infinity, dose 10 mg/kg, route oral; in short: as §1
[28] = AUC (0 to infinity) in Sprague-Dawley rat plasma at 30 mg/kg, po; assay type: ADME, organism-based; design: time infinity, dose 30 mg/kg, route oral; in short: as §1
[29] = Cmax in Sprague-Dawley rat plasma at 3 mg/kg, po; assay type: ADME, organism-based; design: dose 3 mg/kg, route oral; in short: as §1
[30] = Cmax in Sprague-Dawley rat plasma at 10 mg/kg, po; assay type: ADME, organism-based; design: dose 10 mg/kg, route oral; in short: as §1
[31] = Cmax in Sprague-Dawley rat plasma at 30 mg/kg, po; assay type: ADME, organism-based; design: dose 30 mg/kg, route oral; in short: as §1
[32] = Cmax in Sprague-Dawley rat plasma at 100 mg/kg, po; assay type: ADME, organism-based; design: dose 100 mg/kg, route oral; in short: as §1
[33] = Half life in Sprague-Dawley rat plasma at 3 mg/kg, po; assay type: ADME, organism-based; design: dose 3 mg/kg, route oral; in short: as §1
[34] = Half life in Sprague-Dawley rat plasma at 10 mg/kg, po; assay type: ADME, organism-based; design: dose 10 mg/kg, route oral; in short: as §1
[35] = Half life in Sprague-Dawley rat plasma at 30 mg/kg, po; assay type: ADME, organism-based; design: dose 30 mg/kg, route oral; in short: as §1
[36] = Half life in Sprague-Dawley rat plasma at 100 mg/kg, po; assay type: ADME, organism-based; design: dose 100 mg/kg, route oral; in short: as §1
[37] = AUC (0 to infinity) in Sprague-Dawley rat liver at 100 mg/kg, po; assay type: ADME, organism-based; design: time infinity, dose 100 mg/kg, route oral; in short: as §1
[38] = Cmax in Sprague-Dawley rat liver at 3 mg/kg, po; assay type: ADME, organism-based; design: dose 3 mg/kg, route oral; in short: as §1
[39] = Cmax in Sprague-Dawley rat liver at 10 mg/kg, po; assay type: ADME, organism-based; design: dose 10 mg/kg, route oral; in short: as §1
[40] = Cmax in Sprague-Dawley rat liver at 30 mg/kg, po; assay type: ADME, organism-based; design: dose 30 mg/kg, route oral; in short: as §1
[41] = Cmax in Sprague-Dawley rat liver at 100 mg/kg, po; assay type: ADME, organism-based; design: dose 100 mg/kg, route oral; in short: as §1
[42] = Half life in Sprague-Dawley rat liver at 3 mg/kg, po; assay type: ADME, organism-based; design: dose 3 mg/kg, route oral; in short: as §1
Mus musculus [43] = assay: Decrease in total food intake in 28-day diet-induced obesity C57BL/6 mouse model at 1 to 3 mg/kg, po daily for 4 weeks measured on day 4

CC(C)c1ccc(-c2ccccc2C(=O)Nc2ccc3nc(C(=O)N[C@H](C(=O)N(C)Cc4ccc(F)cc4)c4ccccc4)sc3c2)cc1
half-life [1]: 19.4 h | half-life [2]: 23.7 h | Activity (Mus musculus [3]): Active | Activity (Mus musculus [4]): Active | Activity (Mus musculus [5]): 11% | Activity (Mus musculus [6]): 45% | Activity (Mus musculus [7]): 14% | Activity (Mus musculus [8]): 4% | Activity (Mus musculus [9]): 12% | Activity (Mus musculus [10]): 9% | Activity (Mus musculus [11]): 1% | Activity (Mus musculus [12]): Active | Activity (Mus musculus [13]): Active | Activity (Mus musculus [14]): Active | Activity (Mus musculus [15]): Non-toxic | Activity (Mus musculus [16]): Non-toxic | Activity (Mus musculus [17]): Non-toxic | half-life [18]: 2 h | Vd [19]: 2.99 L/kg | Cmax [20]: 5980 ng/mL | AUC(0-inf) [21]: 976 ng·h/mL | Tmax [22]: 0.5 h | half-life [23]: 2.13 h | AUC(0-inf) [24]: 40.8 ng·h/mL | bioavailability [25]: 1.29% | AUC(0-inf) [26]: 109 ng·h/mL | AUC(0-inf) [27]: 224 ng·h/mL | AUC(0-inf) [28]: 510 ng·h/mL | Cmax [29]: 35 ng/mL | Cmax [30]: 58 ng/mL | Cmax [31]: 49.5 ng/mL | Cmax [32]: 69.5 ng/mL | half-life [33]: 2.42 h | half-life [34]: 7.91 h | half-life [35]: 10.4 h | half-life [36]: 5.44 h | AUC(0-inf) [37]: 1780 ng·h/mL | Cmax [38]: 57 µg/kg | Cmax [39]: 90.1 µg/kg | Cmax [40]: 73.1 µg/kg | Cmax [41]: 84 µg/kg | half-life [42]: 10.7 h | Activity (Mus musculus [43]): Active
